Only some compounds are listed: those with a hit (about 4.5% of all), similar ones and a draw of the others.
OX1R antag-1: antagonists of human orexin 1 receptor (OX1R); O43613; OX1R-expressing cells, FRET antagonist read-out; inhibition, % at 6.6 µM; 1.8% of 330,000 active; in the data active means inhibition mostly above about 38%, no sharp cut-off; inactive means mostly below about 40%;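 further: 0% = agonist challenge alone and 100% = reference antagonist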
Target sequence (O43613 whole entry, looked up): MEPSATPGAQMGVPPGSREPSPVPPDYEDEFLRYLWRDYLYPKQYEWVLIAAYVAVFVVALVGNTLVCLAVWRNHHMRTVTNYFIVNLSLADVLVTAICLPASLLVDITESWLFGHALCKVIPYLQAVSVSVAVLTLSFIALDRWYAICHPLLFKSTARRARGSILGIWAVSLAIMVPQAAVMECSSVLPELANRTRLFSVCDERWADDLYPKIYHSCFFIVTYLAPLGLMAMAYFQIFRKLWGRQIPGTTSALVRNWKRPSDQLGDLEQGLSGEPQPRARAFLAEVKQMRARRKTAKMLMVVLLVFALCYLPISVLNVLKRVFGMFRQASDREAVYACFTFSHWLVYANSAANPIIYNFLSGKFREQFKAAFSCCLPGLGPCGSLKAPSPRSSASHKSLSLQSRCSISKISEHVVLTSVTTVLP
TAAR1 antagonist: human TAAR1 antagonism. CHO RD-HGA16 TAAR1, Fluo-8 calcium fluorescence, antagonist. inhibition, % at 3 µM. 1.5% of 360,000 active. AID 624466;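 active means inhibition above a per-plate cutoff, the mean inhibition of test compounds on that plate plus 3 SD, cut at about 49% in these data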;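 further: 0% = DMSO plus EC80 beta-PEA response and 100% = DMSO alone without agonist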
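System: RD-HGA16 CHO cells with stable hTAAR1 and Gα16 | Probe or stimulus: EC80 β-phenethylamine stimulus | Dosing: 3 µM, single point | Times: Dye loading 75 min at 37 °C, then 30 min room temperature | Measured by: Fluo-8 calcium-sensitive fluorescence | Read-out basis: % inhibition of agonist calcium response | Replicates: n of 1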
CHO parental Ca: counter-screen for OX1R antagonists: effect in parental CHO cells; inhibition, % at 5.6 µM; parental CHO-K1, ATP-induced calcium, Fluo-8 fluorescence; 0.63% of 330,000 active;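 active means inhibition above that plate's mean sample inhibition plus 3 SD, cut at about 26% in these data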;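 further: 0% = ATP-challenged DMSO wells and 100% = DMSO wells without ATP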
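Assay system – parental CHO cells · Reagent – ATP stimulus · Detection – intracellular calcium via Fluo-8 no-wash fluorescent dye · Evaluation – percent inhibition of ATP-evoked calcium rise, normalized to controls · Controls – ATP wells versus no-ATP DMSO wells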
TAAR1 agonist: human TAAR1 agonism; CHO RD-HGA16 TAAR1, Fluo-8 calcium fluorescence; vehicle wells 0%, saturating PEA agonist 100%; activation, % at 3 µM; 0.99% of 360,000 active; AID 624467;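 active means activation above the mean activation of all test compounds in the run plus 3 SD, cut at about 38% in these data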
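Signal – calcium-sensitive Fluo-8 signal, excitation 470-495, emission 515-575 nm · System – RD-HGA16 (CHO) cells co-expressing Gα16 and hTAAR1 · Incubation – 17-24 h seeding, 75 min 37 °C dye, 30 min RT · Compound dosing – 3 µM single concentration · Repeats – no replicates (n 1)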
OX1R antag-2: antagonists of human orexin 1 receptor | O43613 | CHO/OX1R cells, Fluo-8 calcium fluorescence, orexin A | inhibition, % at 5 µM | 0.43% of 330,000 active | AID 434989;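 active means inhibition above its plate's threshold, mean inhibition of all tested compounds on the plate plus 3 SD, cut at about 37% in these data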;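 further: 0% = orexin A challenge wells and 100% = SB-334867-A antagonist wells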
GPR7 antag: antagonists of human GPR7 (neuropeptides B/W receptor 1) | GPR7-expressing cells, fluorescence antagonist assay | inhibition, % at 4.4 µM | P48145 | 1.1% of 290,000 active | AID 1861; in the data active means inhibition above about 16%, passing the limit was not always enough;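 further: cells stimulated with the agonist NPW; 0% = agonist with vehicle and 100% = vehicle without agonist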
Starred values were filed as active, the others as inactive; · = no result shown.

SMILES | OX1R antag-1 | TAAR1 antagonist | CHO parental Ca | TAAR1 agonist | OX1R antag-2 | GPR7 antag
NC(=O)CC(NC(=O)c1ccc(Cl)cc1)C(=O)NCCc1ccc(S(N)(=O)=O)cc1 (configuration not stated) | 9 | -5 | -7 | 1 | 3 | 1
CCOC(=O)[C@]12CCC=C1N(Cc1cccc3ccccc13)C(=O)[C@H](CC(=O)NCCCOC)C2 | · | -6 | · | -2 | · | ·
O=C(COC(=O)c1cc[n+]([O-])cc1)Nc1ccc(SC(F)F)cc1 | 28 | -7 | -3 | 1 | 5 | -13
CC(C)(C)OC(=O)NCCCCCc1cn([C@@H](CO)C(=O)NCCCCCCCCCCC(=O)N2CCN(C(=O)OC(C)(C)C)CC2)nn1 | 71* | 87* | 96* | 35 | 74* | ·
O=C(CN1C(=O)c2cccc([N+](=O)[O-])c2C1=O)N1CCN(S(=O)(=O)c2ccccc2)CC1 | 34* | -8 | -19 | 6 | 24 | ·
CCc1nc2c(OCc3cc(Cl)cc(Cl)c3)cccn2c1N(C)C(=O)c1ccc(OC)cc1 | · | -33 | · | 6 | · | ·
Cc1[nH]c2ccccc2c1C(=O)c1c(N)[nH]c(C(=O)c2ccc(Br)cc2)c1-c1ccc(Br)cc1 | · | -19 | · | 0 | · | ·
CC(=O)C1=C(C)N(Cc2ccc(F)cc2)C(=S)NC1c1cccc(F)c1 (configuration not stated) | · | 34 | · | -1 | · | ·
c1csc(CNc2ccn3nc(-c4ccc(OCCN5CCOCC5)cc4)cc3n2)c1 | · | 33 | · | 29 | · | ·
CCOc1ccc(OCCCC(=O)Nc2cc(Cl)ccc2-n2cncn2)cc1 | 1 | 58* | 3 | 15 | -1 | ·
COCCCNC(=O)c1cc(S(=O)(=O)N2CCC3(CC2)OCCO3)ccc1F | · | -1 | · | 3 | · | ·
Cc1cc(O)cc(=O)n1-c1ccc(Cl)c(C(F)(F)F)c1 | · | 2 | · | 1 | · | ·
COc1ccc(NC(=O)C2Cc3c(-c4ccccc4Oc4ccccc4)ccnc3O2)cc1OC (configuration not stated) | · | 16 | · | 3 | · | ·
COc1ccc(C(=O)NCC(c2ccco2)N2CCc3ccccc3C2)cc1 (configuration not stated) | 24 | 6 | -10 | 40* | -20 | ·
O=C(Nc1ncc(Cc2ccc(SC(F)F)cc2)s1)c1ccccc1 | 14 | 31 | 8 | 44* | 8 | 2
CCOc1cccc(C(=O)Nc2nc(-c3ccc(S(=O)(=O)N4CCOCC4)cc3)cs2)c1 | 26 | 53* | -9 | 14 | -16 | -6
CN1CCCCC(NC(=O)c2ccc(Cl)cc2Cl)C1=O (configuration not stated) | · | -3 | · | 0 | · | ·
CCC(C)Sc1ccc(-c2nc3ccc(Cl)cn3c2NCc2ccccc2)cc1 (configuration not stated) | 17 | 22 | -21 | 3 | 1 | ·
CC(NC(=O)Nc1ccc([N+](=O)[O-])cc1)C(c1cccs1)N1CCCC1 (configuration not stated) | 15 | -2 | -17 | 48* | -21 | 1
Cc1ccc(C(=O)NNC(=O)c2ccncc2)cc1[N+](=O)[O-] | 9 | -3 | -3 | 0 | -6 | ·
Cc1ccc(CNC(=O)c2nnc(Cc3ccc(Cl)cc3)o2)cc1 | 9 | -42 | 44* | 7 | -4 | -17
Cc1ccc(S(=O)(=O)NC(C(=O)Oc2ccc3c(C)c(Cl)c(=O)oc3c2)c2ccccc2)cc1 (configuration not stated) | 2 | 12 | -4 | 5 | -18 | -7
NS(=O)(=O)c1ccc(N=Nc2c[nH]c(=O)c(O)c2)cc1 | 42* | -4 | 3 | 6 | 5 | -5
CCC[C@H]1CN(Cc2ccccc2)C(=O)[C@@H]1CC(=O)NC | · | 3 | · | 1 | · | ·
O=C(NC1CCCCC1)C(c1ccccc1)N(Cc1ccco1)C(=O)c1csnn1 (configuration not stated) | 46 | -4 | -5 | -1 | -48 | 13
CC(=O)c1cccc(NS(=O)(=O)c2ccc(N/C=C\C(=O)c3ccc(C)cc3)cc2)c1 | 53 | 19 | 47* | 6 | 49* | 7
CCCCN1CC(COCc2ccccc2)Oc2cccc(NCc3cc(OC)c(OC)c(OC)c3)c2S1(=O)=O (configuration not stated) | · | 42 | · | 4 | · | ·
CC(C)(C)c1ccc(C(=O)N2CCC(=O)N(C(COCc3ccccc3)Cc3ccccc3)CC2)cc1 (configuration not stated) | 24 | 74* | -20 | 15 | -10 | 9
O=C(Nc1ccc(OC(F)(F)F)cc1)Nc1cccc([N+](=O)[O-])c1 | 79* | 53* | 73* | 11 | 36 | 43*
CCOc1cccc2cc(-c3nnc(NCc4ccco4)s3)c(=O)oc12 | 46* | 25 | -13 | 4 | -1 | 4

High-throughput results: PubChem BioAssay, The Scripps Research Institute Molecular Screening Center
